Calls of active or inactive are those of the source. The calls are words filed in the database; no cut-off is given here.
Assays:
Splenocyte [1] = assay: Inhibition of 5'-CTATCTGACGTTCTCTGT-3'-induced IL12 secretion in C57BL/6 mouse splenocytes at 4 ug/ml after 24 hrs by sandwich ELISA; assay type: functional, cell-based
In short: (§1)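 Splenocytes from 5–8-week C57BL/6 mice, 5 × 10^6 cells/mL in RPMI complete medium, were co-incubated with the TLR9 agonist ODN (1 µg/mL) plus test ODN at 1 or 4 µg/mL, or over a concentration series, at 37 °C for 24 h. Supernatant IL-12 or IL-6 was measured by sandwich ELISA. Runs were done in duplicate, with three independent experiments.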

Splenocyte [2] = assay: Inhibition of 5'-CTATCTGACGTTCTCTGT-3'-induced IL6 secretion in C57BL/6 mouse splenocytes at 4 ug/ml after 24 hrs by sandwich ELISA; assay type: functional, cell-based; in short: as §1
Splenocyte [3] = assay: Immunostimulatory activity in C57BL/6 mouse splenocytes assessed as induction of IL12 secretion at 2 to 10 ug/ml after 24 hrs by sandwich ELISA; assay type: functional, cell-based
In short: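 C57BL/6 splenocytes (mice 5–8 weeks) at 5 × 10^6 cells/mL in RPMI complete medium. ODNs dissolved in PBS were added and the cells incubated at 37 °C for 24 h. Supernatant IL-12 or IL-6 was measured by sandwich ELISA. Runs were done two or three times, in duplicate per concentration.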

J774 [4] = assay: Inhibition of 5'-CTATCTGACGTTCTCTGT-3'-activated NF-kappaB activity in mouse J774 cells at 2.5 ug/ml after 1 hr by EMSA; assay type: cell-based
In short: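 J774 murine macrophages were grown in DMEM with 10% FBS and antibiotics, plated at 5 × 10^6 cells/well, and co-incubated for 1 h with the agonist ODN (0.5 µg/mL) and test ODN (2.5 µg/mL). Nuclear extracts were prepared and NF-κB binding was analysed by EMSA on native polyacrylamide gels with autoradiography.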

J774 [5] = assay: Activation of NF-kappaB in mouse J774 cells at 2.5 ug/ml after 1 hr by EMSA; assay type: cell-based
In short: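 Murine J774 macrophages in DMEM with 10% FBS and antibiotics, plated at 5×10^6 cells/well. ODNs were given alone or together for 1 h. For inhibition, the agonist ODN at 0.5 μg/mL was co-incubated with the modified ODN at 2.5 μg/mL. Nuclear extracts were resolved by EMSA on native polyacrylamide gels and read by autoradiography.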

Mus musculus [6] = assay: Immunostimulatory activity in C57BL/6 mouse assessed as inhibition of 5'-CTATCTGACGTTCTCTGT-3'-induced KC production in serum at 2 mg/kg, sc administered 24 hrs prior to 5'-CTATCTGACGTTCTCTGT-3' challenge measured after 2 hrs by Luminex multiplex assay; assay type: functional, organism-based; design: dose 2 mg/kg
In short: (§2)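 C57BL/6 mice received 2 mg/kg ODN sc in one flank. After 24 h, the TLR9 agonist ODN was given at 0.5 mg/kg sc in the opposite flank. Blood was drawn 2 h later and serum cytokines/chemokines were quantified by Luminex multiplex assay. Percent inhibition was taken against the agonist alone. Representative of three experiments.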

Mus musculus [7] = assay: Immunostimulatory activity in C57BL/6 mouse assessed as induction of MIP-1alpha level in serum at 2 mg/kg, sc after 2 hrs by Luminex multiplex assay; assay type: functional, organism-based; design: dose 2 mg/kg
In short: (§3)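 Female C57BL/6 mice, 5–6 weeks old, n = 3, received a single 2 mg/kg subcutaneous ODN injection in the right flank. Blood was taken by retro-orbital bleeding 2 h later. Naive mice served as baseline. Representative of three experiments.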

Mus musculus [8] = assay: Immunostimulatory activity in C57BL/6 mouse assessed as inhibition of 5'-CTATCTGACGTTCTCTGT-3'-induced TNFalpha production in serum at 2 mg/kg, sc administered 24 hrs prior to 5'-CTATCTGACGTTCTCTGT-3' challenge measured after 2 hrs by Luminex multiplex assay; assay type: functional, organism-based; design: dose 2 mg/kg; in short: as §2
Mus musculus [9] = assay: Immunostimulatory activity in C57BL/6 mouse assessed as induction of KC level in serum at 2 mg/kg, sc after 2 hrs by Luminex multiplex assay; assay type: functional, organism-based; design: dose 2 mg/kg; in short: as §3
[10] = molecular target: T1, Toll-like receptor 9 (Mus musculus) (UniProt Q9EQU3); assay: Activation of mouse TLR9 expressed in HEK293 cells assessed as NF-kappaB level at 0.3 ug/mL after 18 hrs by reporter gene assay; assay type: cell-based
T1 sequence (whole entry): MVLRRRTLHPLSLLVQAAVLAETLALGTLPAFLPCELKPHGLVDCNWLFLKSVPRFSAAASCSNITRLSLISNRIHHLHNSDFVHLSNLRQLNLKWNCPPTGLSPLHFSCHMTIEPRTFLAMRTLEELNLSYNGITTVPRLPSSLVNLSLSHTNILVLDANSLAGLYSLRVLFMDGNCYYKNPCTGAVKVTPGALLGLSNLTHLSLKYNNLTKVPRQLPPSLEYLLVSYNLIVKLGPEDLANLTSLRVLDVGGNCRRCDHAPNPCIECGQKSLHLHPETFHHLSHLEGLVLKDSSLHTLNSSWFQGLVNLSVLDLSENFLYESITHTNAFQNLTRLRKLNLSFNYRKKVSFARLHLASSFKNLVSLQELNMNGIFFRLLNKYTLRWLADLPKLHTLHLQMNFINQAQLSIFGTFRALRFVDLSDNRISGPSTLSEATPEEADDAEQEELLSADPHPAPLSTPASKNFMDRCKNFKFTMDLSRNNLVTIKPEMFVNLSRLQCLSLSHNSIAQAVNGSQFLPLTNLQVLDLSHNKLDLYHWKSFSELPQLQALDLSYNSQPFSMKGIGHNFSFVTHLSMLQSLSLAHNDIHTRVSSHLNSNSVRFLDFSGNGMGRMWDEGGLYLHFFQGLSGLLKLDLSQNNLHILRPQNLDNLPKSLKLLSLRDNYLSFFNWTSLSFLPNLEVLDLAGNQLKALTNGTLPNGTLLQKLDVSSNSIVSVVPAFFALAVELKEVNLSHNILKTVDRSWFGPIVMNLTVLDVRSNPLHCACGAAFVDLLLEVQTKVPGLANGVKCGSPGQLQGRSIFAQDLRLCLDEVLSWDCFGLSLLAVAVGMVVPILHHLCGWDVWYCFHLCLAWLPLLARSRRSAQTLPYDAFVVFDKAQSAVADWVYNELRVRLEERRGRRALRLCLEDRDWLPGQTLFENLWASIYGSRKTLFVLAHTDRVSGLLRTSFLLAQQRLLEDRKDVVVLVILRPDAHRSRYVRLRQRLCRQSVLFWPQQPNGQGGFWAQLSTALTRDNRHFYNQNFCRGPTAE
In short: (§4)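 HEK293 cells stably expressing mouse TLR9 were transiently transfected with a SEAP reporter for 6 h, then stimulated with ODN at 0.1, 0.3 or 1 μg/mL for 18 h. Reporter expression is given as fold change in NF-κB activity over medium. Representative of two independent experiments.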

[11] = molecular target: T1, Toll-like receptor 9 (Mus musculus); assay: Activation of mouse TLR9 expressed in HEK293 cells assessed as NF-kappaB level at 1 ug/mL after 18 hrs by reporter gene assay; assay type: cell-based; in short: as §4
[12] = molecular target: T1, Toll-like receptor 9 (Mus musculus); assay: Activation of mouse TLR9 expressed in HEK293 cells assessed as NF-kappaB level at 0.1 ug/mL after 18 hrs by reporter gene assay; assay type: cell-based; in short: as §4

Activity [10] | Activity [11] | Activity [12] | Compound | Activity (Splenocyte [1]) | Activity (Splenocyte [2]) | Activity (Splenocyte [3]) | Activity (J774 [4]) | Activity (J774 [5]) | Activity (Mus musculus [6]) | Activity (Mus musculus [7]) | Activity (Mus musculus [8]) | Activity (Mus musculus [9])
inactive | inactive | inactive | CO[C@@H]1[C@H](OP(=O)(S)OC[C@H]2O[C@@H](n3cnc4c(=O)[nH]c(N)nc43)C[C@@H]2OP(=O)(S)OC[C@H]2O[C@@H](n3cc(C)c(=O)[nH]c3=O)C[C@@H]2OP(=O)(S)OC[C@H]2O[C@@H](n3cc(C)c(=O)[nH]c3=O)C[C@@H]2OP(=O)(S)OC[C@H]2O[C@@H](n3ccc(N)nc3=O)C[C@@H]2OP(=O)(S)OC[C@H]2O[C@@H](n3cc(C)c(=O)[nH]c3=O)C[C@@H]2OP(=O)(S)OC[C@H]2O[C@@H](n3ccc(N)nc3=O)C[C@@H]2OP(=O)(S)OC[C@H]2O[C@@H](n3cc(C)c(=O)[nH]c3=O)C[C@@H]2OP(=O)(S)OC[C@H]2O[C@@H](n3cnc4c(=O)[nH]c(N)nc43)C[C@@H]2OP(=O)(S)OC[C@H]2O[C@@H](n3cc(C)c(=O)[nH]c3=O)C[C@@H]2O)[C@@H](COP(=O)(S)O[C@H]2C[C@H](n3cnc4c(N)ncnc43)O[C@@H]2COP(=O)(S)O[C@H]2C[C@H](n3cnc4c(=O)[nH]c(N)nc43)O[C@@H]2COP(=O)(S)O[C@H]2C[C@H](n3cc(C)c(=O)[nH]c3=O)O[C@@H]2COP(=O)(S)O[C@H]2C[C@H](n3ccc(N)nc3=O)O[C@@H]2COP(=O)(S)O[C@H]2C[C@H](n3cc(C)c(=O)[nH]c3=O)O[C@@H]2COP(=O)(S)O[C@H]2C[C@H](n3cnc4c(N)ncnc43)O[C@@H]2COP(=O)(S)O[C@H]2C[C@H](n3cc(C)c(=O)[nH]c3=O)O[C@@H]2COP(=O)(S)O[C@H]2C[C@H](n3ccc(N)nc3=O)O[C@@H]2CO)O[C@H]1n1ccc(N)nc1=O (some centres undefined) | Active | Active | Active | Active | inactive | Active | inactive | Active | inactive
inactive | inactive | inactive | CO[C@@H]1[C@H](OP(=O)(S)OC[C@H]2O[C@@H](n3cc(C)c(=O)[nH]c3=O)C[C@@H]2OP(=O)(S)OC[C@H]2O[C@@H](n3cc(C)c(=O)[nH]c3=O)C[C@@H]2OP(=O)(S)OC[C@H]2O[C@@H](n3ccc(N)nc3=O)C[C@@H]2OP(=O)(S)OC[C@H]2O[C@@H](n3cc(C)c(=O)[nH]c3=O)C[C@@H]2OP(=O)(S)OC[C@H]2O[C@@H](n3ccc(N)nc3=O)C[C@@H]2OP(=O)(S)OC[C@H]2O[C@@H](n3cc(C)c(=O)[nH]c3=O)C[C@@H]2OP(=O)(S)OC[C@H]2O[C@@H](n3cnc4c(=O)[nH]c(N)nc43)C[C@@H]2OP(=O)(S)OC[C@H]2O[C@@H](n3cc(C)c(=O)[nH]c3=O)C[C@@H]2O)[C@@H](COP(=O)(S)O[C@H]2C[C@H](n3ccc(N)nc3=O)O[C@@H]2COP(=O)(S)O[C@H]2C[C@H](n3cnc4c(N)ncnc43)O[C@@H]2COP(=O)(S)O[C@H]2C[C@H](n3cnc4c(=O)[nH]c(N)nc43)O[C@@H]2COP(=O)(S)O[C@H]2C[C@H](n3cc(C)c(=O)[nH]c3=O)O[C@@H]2COP(=O)(S)O[C@H]2C[C@H](n3ccc(N)nc3=O)O[C@@H]2COP(=O)(S)O[C@H]2C[C@H](n3cc(C)c(=O)[nH]c3=O)O[C@@H]2COP(=O)(S)O[C@H]2C[C@H](n3cnc4c(N)ncnc43)O[C@@H]2COP(=O)(S)O[C@H]2C[C@H](n3cc(C)c(=O)[nH]c3=O)O[C@@H]2COP(=O)(S)O[C@H]2C[C@H](n3ccc(N)nc3=O)O[C@@H]2CO)O[C@H]1n1cnc2c(=O)[nH]c(N)nc21 (some centres undefined) | Active | Active | Active | Active | inactive | Active | inactive | Active | inactive

Source: ChEMBL document CHEMBL1152452, “Modifications incorporated in CpG motifs of oligodeoxynucleotides lead to antagonist activity of toll-like receptors 7 and 9” (2009)
